Experimental data published in ChEMBL document CHEMBL1157379, “Transcriptional response of Candida parapsilosis following exposure to farnesol” (2007).
Active and inactive are the calls of the source. The rule behind the calls is not given here.

What was measured:
[1] = system: Candida parapsilosis; assay: Decrease in RLM1 gene expression in Candida parapsilosis CLIB214 at 50 uM after 2 hrs by microarray based transcriptional profiling relative to control; assay type: functional
Method in brief: (§1)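 Strain CLIB214 grown overnight in YPD at 30°C, diluted to A600 0.2 in fresh YPD at 30°C. After 4 h (A600 0.8), farnesol (40 mM methanol stock) added to 50 μM final, or an equal methanol volume as control; cells harvested 2 h later. RNA was accepted only with a 28S/18S ratio of 1.6–2.2. Cy3/Cy5-dCTP-labelled cDNA was made from 25 μg total RNA. Hybridisation was to duplicate-spotted 68-mer oligo arrays (3,849 genes) at 42°C for about 16 h. Six individual comparisons.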

[2] = system: Candida parapsilosis; assay: Increase in GAR1 gene expression in Candida parapsilosis CLIB214 at 50 uM after 2 hrs by microarray based transcriptional profiling relative to control; assay type: functional
Method in brief: (§2)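 Strain grown overnight in YPD at 30°C, diluted to A600 0.2 in YPD at 30°C; farnesol (40 mM methanol stock) added at 4 h (A600 0.8), final 50 μM; methanol-only control. Cells collected 2 h later for RNA. Labelled cDNA from 25 μg total RNA (Cy3/Cy5-dCTP) hybridized to 68-mer oligo arrays at 42°C ~16 h; six individual comparisons analysed statistically.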

[3] = system: Candida parapsilosis; assay: Increase in CGD gene ortholog accession number orf19.854 expression in Candida parapsilosis CLIB214 at 50 uM after 2 hrs by microarray based transcriptional profiling relative to control; assay type: functional; method in brief: as §2
[4] = system: Candida parapsilosis; assay: Decrease in CGD gene ortholog accession number orf19.2097 expression in Candida parapsilosis CLIB214 at 50 uM after 2 hrs by microarray based transcriptional profiling relative to control; assay type: functional
Method in brief: (§3)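 Cells in YPD at 30°C treated with 50 μM farnesol at 4 h, with a methanol control. RNA harvested 2 h later and kept only if 28S/18S ratio was 1.6–2.2 with no degradation. 25 μg total RNA oligo-dT primed and labeled with Cy3/Cy5-dCTP. Labeled cDNA hybridized about 16 h at 42°C to duplicate-spotted 68-mer oligo arrays. Six individual comparisons analyzed statistically.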

[5] = system: Candida parapsilosis; assay: Increase in ARP3 gene expression in Candida parapsilosis CLIB214 at 50 uM after 2 hrs by microarray based transcriptional profiling relative to control; assay type: functional; method in brief: as §1
[6] = system: Candida parapsilosis; assay: Decrease in RIA1 gene expression in Candida parapsilosis CLIB214 at 50 uM after 2 hrs by microarray based transcriptional profiling relative to control; assay type: functional; method in brief: as §1
[7] = system: Candida parapsilosis; assay: Antifungal activity against Candida parapsilosis CLIB214 assessed as induction of cell death at 50 uM added 4 hrs after […] growth after 2 hrs by colony counting method; assay type: functional
Method in brief: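 Type strain grown overnight in YPD at 30°C, diluted to A600 0.2 in YPD; farnesol (40 mM stock in methanol) added at a final 50 μM, with a methanol-only control. Viability was measured by CFU counts taken 1 h and 2 h after addition.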

[8] = system: Candida parapsilosis; assay: Decrease in CGD gene ortholog accession number orf19.1728 expression in Candida parapsilosis CLIB214 at 50 uM after 2 hrs by microarray based transcriptional profiling relative to control; assay type: functional; method in brief: as §3
[9] = system: Candida parapsilosis; assay: Decrease in CGD gene ortholog accession number orf19.6744 expression in Candida parapsilosis CLIB214 at 50 uM after 2 hrs by microarray based transcriptional profiling relative to control; assay type: functional; method in brief: as §1
[10] = system: Candida parapsilosis; assay: Decrease in ZCF23 gene expression in Candida parapsilosis CLIB214 at 50 uM after 2 hrs by microarray based transcriptional profiling relative to control; assay type: functional; method in brief: as §1
[11] = system: Candida parapsilosis; assay: Increase in ACC1 gene expression in Candida parapsilosis CLIB214 at 50 uM after 2 hrs by microarray based transcriptional profiling relative to control; assay type: functional; method in brief: as §1
[12] = system: Candida parapsilosis; assay: Increase in PDE2 gene expression in Candida parapsilosis CLIB214 at 50 uM after 2 hrs by microarray based transcriptional profiling relative to control; assay type: functional; method in brief: as §2
[13] = system: Candida parapsilosis; assay: Cell cycle arrest in Candida parapsilosis CLIB214 assessed as accumulation at S phase at 50 uM added 4 hrs after […] growth; assay type: functional, organism-based
Method in brief: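 YPD culture diluted to A600 0.2 at 30°C. Farnesol added to 50 μM after 4 h. Budding cells scored by microscopy: unbudded as G1, small budded as S, large budded as G2/M. Compared with methanol controls.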

[14] = system: Candida parapsilosis; assay: Decrease in CGD gene ortholog accession number orf19.530 expression in Candida parapsilosis CLIB214 at 50 uM after 2 hrs by microarray based transcriptional profiling relative to control; assay type: functional; method in brief: as §3
[15] = system: Candida parapsilosis; assay: Increase in CGD gene ortholog accession number orf19.3185 expression in Candida parapsilosis CLIB214 at 50 uM after 2 hrs by microarray based transcriptional profiling relative to control; assay type: functional; method in brief: as §1
[16] = system: Candida parapsilosis; assay: Decrease in CGD gene ortholog accession number orf19.4947 expression in Candida parapsilosis CLIB214 at 50 uM after 2 hrs by microarray based transcriptional profiling relative to control; assay type: functional; method in brief: as §3
[17] = system: Candida parapsilosis; assay: Effect on membrane lipid localization in ERG9 gene expression in Candida parapsilosis CLIB214 assessed as growing bud tip staining at 50 uM after 1 hr by filipin staining; assay type: functional
Method in brief: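 Cultures grown overnight in YPD at 30°C, diluted to A600 0.2, and given farnesol to 50 μM final (methanol for controls) after 4 h of growth. Cells collected 1 h later, PBS-washed, and stained 10 min at room temperature with 100 μg ml−1 filipin in water. Scored by fluorescence microscopy (excitation 360–370 nm, emission 420–460 nm) as bud-tip versus uniform sterol staining.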

[18] = system: Candida parapsilosis; assay: Increase in DOT5 gene expression in Candida parapsilosis CLIB214 at 50 uM after 2 hrs by microarray based transcriptional profiling relative to control; assay type: functional; method in brief: as §2
[19] = system: Candida parapsilosis; assay: Decrease in CGD gene ortholog accession number orf19.719 expression in Candida parapsilosis CLIB214 at 50 uM after 2 hrs by microarray based transcriptional profiling relative to control; assay type: functional; method in brief: as §1
[20] = system: Candida parapsilosis; assay: Antifungal activity against Candida parapsilosis CLIB214 assessed as growth inhibition at 100 uM added 4 hrs after […] growth; assay type: functional, organism-based
Method in brief: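 C. parapsilosis CLIB214 grown overnight in YPD at 30°C, diluted to A600 0.2 in fresh YPD, grown 4 h (A600 0.8), then farnesol added at final 10, 20, 50 or 100 μM from a 40 mM methanol stock. Methanol-only controls. Growth followed by A600 or by cell counting with a particle counter.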

[21] = system: Candida parapsilosis; assay: Increase in CGD gene ortholog accession number orf19.5963 expression in Candida parapsilosis CLIB214 at 50 uM after 2 hrs by microarray based transcriptional profiling relative to control; assay type: functional; method in brief: as §1
[22] = system: Candida parapsilosis; assay: Increase in KEX2 gene expression in Candida parapsilosis CLIB214 at 50 uM after 2 hrs by microarray based transcriptional profiling relative to control; assay type: functional; method in brief: as §2
[23] = system: Candida parapsilosis; assay: Reduction in GCN3 gene expression in Candida parapsilosis CLIB214 by RT-PCR; assay type: functional
Method in brief: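 Cultures in YPD at 30°C, diluted to A600 0.2; 50 μM farnesol (final) or methanol added at 4 h, RNA harvested 2 h later. RT-PCR: 95°C hot start 1 min 30 s, then 26 cycles (95°C 40 s, 55°C 2 min, 72°C 3 min), final 72°C 5 min; each gene signal normalized to ACT1.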

## CC(C)=CCC/C(C)=C/CC/C(C)=C/CO [FARNESOL]
[1]
  fold change (FC): 1.6
[2]
  fold change (FC): 2.89
[3]
  fold change (FC): 1.69
[4]
  fold change (FC): 1.53
[5]
  fold change (FC): 1.67
[6]
  fold change (FC): 1.65
[7]
  Activity: 20%
[8]
  fold change (FC): 1.59
[9]
  fold change (FC): 1.66
[10]
  fold change (FC): 1.97
[11]
  fold change (FC): 1.59
[12]
  fold change (FC): 1.67
[13]
  Activity: Active
[14]
  fold change (FC): 1.89
[15]
  fold change (FC): 1.6
[16]
  fold change (FC): 1.58
[17]
  Activity: 18%
[18]
  fold change (FC): 1.5
[19]
  fold change (FC): 1.65
[20]
  Activity: Active
[21]
  fold change (FC): 1.68
[22]
  fold change (FC): 1.57
[23]
  fold change (FC): 1.54
